A word on the Km: it is the substrate concentration at which the rate is half of its maximum.

Format in all cases: in vitro ADME
In data set [1] the test system is UDP-glucuronosyltransferases (UGTs) in rat liver microsomes. Kind of data set: Inhibition of 4-MU glucuronidation assay in RLM. The conditions noted are these: for fold more potent inhibition of 4-MU glucuronidation with RLM than with RKM: ratio of IC50 RKM/RLM.
Data set [2] shares this test system. Kind of data set: Kinetic analysis for p-NP glucuronidation in RLM. The procedure, abridged:
(§1)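 RLM or RKM (5 mg mL–1) was pre-treated on ice for 5 min with Triton X-100 (0.25 v/v % RLM; 0.125 v/v % RKM). Incubation was in Tris-HCl pH 7.4 with MgCl2, at seven p-NP levels (0-3,000 µM), started with UDPGA, 37°C for 30 min. The reaction was stopped with TCA and alkalinised with NaOH, and read at 405 nm. Glucuronidated p-NP was taken as blank minus unreacted, per protein and time. Km and Vmax came from a Michaelis-Menten fit.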

The subject of data set [3] is UDP-glucuronosyltransferases (UGTs) in rat kidneys microsomes. Kind of data set: Kinetic analysis for p-NP glucuronidation in RKM. The procedure, abridged:
as §1

The test system is the same in data set [4]. Kind of data set: Kinetic analysis for 4-MU glucuronidation in RKM. The procedure, abridged:
(§2)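 Microsomes from livers or kidneys of untreated male Sprague-Dawley rats. Protein was 0.1 mg mL–1 (RLM) or 0.125 mg mL–1 (RKM), pre-treated on ice for 5 min with Triton X-100 (0.1 μL mg–1 RLM; 0.2 μL mg–1 RKM), in Tris-HCl pH 7.4 with MgCl2. 4-MU ranged 0-10 mM. After 5 min at 37°C, UDPGA started the 15-min reaction, stopped with TCA. 4-MUG was measured by C18 HPLC-UV at 316 nm. Km and Vmax came from a Michaelis-Menten fit.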

Data set [5] has as its system UDP-glucuronosyltransferases (UGTs) in rat liver microsomes. Kind of data set: Kinetic analysis for 4-MU glucuronidation in RLM. In outline:
as §2

Setting [6] is: read-out: Km of p-NP glucuronidation, Michaelis-Menten.

As for `COc1cc(C=O)cc(OC)c1O` [Syringaldehyde], in data set [1] (RLM), the “fold higher IC50 in comparison with vanillin, 4-MU UGT inhibition” value is recorded as 120 fold. For the same compound, the “fold more potent inhibition of 4-MU glucuronidation with RLM than with RKM” value in data set [1] was determined as 1.2 fold.

Turning to `O=[N+]([O-])c1ccc(O)cc1` [p-NP, p-nitrophenol], the “Vmax of p-NP glucuronidation” value in data set [2] (Michaelis-Menten) is given as 43.04 ± 1.64 nmol min^–1 mg^–1; in data set [3] (Michaelis-Menten), 9.320 ± 1.11 nmol min^–1 mg^–1. Also, the Km in data set [2] (setting [6]) stood at 860 ± 86.8 µM; in data set [3] (setting [6]), 857 ± 68.3 µM.

For `Cc1cc(=O)oc2cc(O)ccc12` [4-MU, 4-methylumbelliferone], the “Vmax of 4-MU glucuronidation” value in data set [4] (Michaelis-Menten) amounted to 12.01 ± 0.12 nmol min^–1 mg^–1; in data set [5] (Michaelis-Menten, no inhibitor) it was 27.87 ± 1.08 nmol min^–1 mg^–1. Also, the Km in data set [4] (read-out: Km of 4-MU glucuronidation, Michaelis-Menten) worked out at 101 ± 6 µM; in data set [5] (read-out: Km of 4-MU glucuronidation, Michaelis-Menten, no inhibitor), 104 ± 20 µM.

Turning to `COc1cc(C=O)ccc1O` [Vanillin], the “fold more potent inhibition of 4-MU glucuronidation with RLM than with RKM” value in data set [1] was 2.6 fold.

The values above are taken from paper PMC5407101 (Pharmacognosy Magazine, 2017).
